Activity calls are given as the source filed them. No cut-off for these calls is given here.
Tests used:
MCF7 [1] = test: Induction of autophagy in human MCF7 cells assessed as reduction in cell viability at 1.5 uM administered at 1 hr post […] addition by MTT assay; type: functional, cell-based
Summary of the method: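 MCF-7 cells pretreated with 3-MA (1 mM) for 1 h, then given 1.5 µM. Viability read by MTT: 4 h incubation with MTT, formazan dissolved in DMSO, absorbance at 570 nm.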

[2] = biological target: T1, AMP-activated protein kinase, AMPK (Homo sapiens) (UniProt P54646+O43741+P54619+Q9UGJ0+Q9Y478+Q13131+Q9UGI9); test: Activation of AMPK (unknown origin) at 1 to 10^6 nM using MBP as substrate after 60 mins in presence of ATP by […] assay
Summary of the method: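 ADP-Glo luminescent kinase assay; AMPK or ULK1 enzyme, substrate, ATP and compound diluted in 40 mM Tris pH 7.5, 20 mM MgCl2, 0.1 mg/ml BSA, 50 µM DTT. Enzyme (10 ng) mixed with MBP (0.1 µg/µl)/ATP (10 µM) and compound, 60 min at room temperature. ADP-Glo reagent 40 min, then detection reagent 30 min, luminescence read; signal rises with kinase activity.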

[3] = biological target: T1, AMP-activated protein kinase, AMPK (Homo sapiens); test: Inhibition of AMPK (unknown origin) at 1 to 10^6 nM using MBP as substrate after 60 mins in presence of ATP by ADO-Glo assay
MDA-MB-231 [4] = test: Inhibition of BRD4 protein expression in human MDA-MB-231 cells at 3 uM measured up to 36 hrs by Western blot analysis; type: functional, cell-based
Summary of the method: (§1)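 MCF-7 (1.5 μM) or MDA-MB-231 (3 μM) cells treated for indicated times. Adherent and floating cells lysed in RIPA with 1 mM PMSF. Equal protein run on 10-15% SDS-PAGE, blotted to PVDF, blocked in milk or BSA, HRP/ECL detection. β-actin loading control.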

[5] = biological target: T2, Bromodomain-containing protein 4 (Homo sapiens, UniProt O60885); test: Inhibition of BRD4 in human MDA-MB-231 cells assessed as induction of AMPKalpha phosphorylation at thr172 at 3 uM measured up to 36 hrs by Western blot analysis; type: cell-based; summary of the method: as §1
MCF7 [6] = test: Induction of autophagy in GFP-LC3 fused human MCF7 cells assessed as increase in LC3 puncta at 1.5 uM by fluorescence microscopy; type: functional, cell-based
Summary of the method: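 MCF-7 or MDA-MB-231 cells transfected with eGFP-LC3 plasmid, then treated with 1.5 or 3 µM respectively for 24 h. LC3 puncta viewed by fluorescence microscopy.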

MCF7 [7] = test: Induction of autophagy in human MCF7 cells assessed as increase in LC3B puncta at 1.5 uM after 24 hrs by DAPI-staining based immunocytochemistry; type: functional, cell-based
Summary of the method: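 MCF-7 cells treated with 1.5 µM for 24 h and blocked with 1.5% goat serum in PBS. Incubated overnight at 4°C with anti-LC3B (1:200) in PBS/1% BSA, then FITC secondary for 1 h at room temperature. Nuclei counterstained with DAPI; LC3B puncta imaged.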

MDA-MB-231 [8] = test: Induction of autophagy in human MDA-MB-231 cells assessed as downregulation of p62/SQSTM1 expression at 3 uM measured up to 36 hrs by Western blot analysis; type: functional, cell-based
Summary of the method: (§2)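 MCF-7 (1.5 µM) or MDA-MB-231 (3 µM) cells treated for indicated times. Adherent and floating cells lysed in RIPA with 1 mM PMSF, 4°C for 1 h. Equal protein run on 10-15% SDS-PAGE, transferred to PVDF, blocked with milk or BSA, probed with primary then HRP secondary antibodies, ECL detection; β-actin as loading control.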

[9] = biological target: T2, Bromodomain-containing protein 4; test: Inhibition of BRD4 in human MDA-MB-231 cells assessed as downregulation of AKT phosphorylation at ser473 at 3 uM measured up to 36 hrs by Western blot analysis; type: cell-based; summary of the method: as §1
MCF7 [10] = test: Effect on mTOR expression in human MCF7 cells at 1.5 uM measured up to 36 hrs by Western blot analysis; type: ADME, cell-based; conditions: mcf7, 36 h; summary of the method: as §2
MCF7 [11] = test: Antitumor activity against human MCF7 cells xenografted in nude BALB/c mouse assessed as tumor growth inhibition at 25 to 100 mg/kg, ig administered once a day for 24 days measured every 3 days relative to control; type: functional
Summary of the method: (§3)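 Female BALB/c nude mice, 6-8 weeks, 20-22 g, injected subcutaneously with 5×10^6 MCF-7 or MDA-MB-231 cells. At 100 mm³ tumor volume (V = L×W²/2), split into four groups: 25, 50 or 100 mg/kg intragastric once daily for 24 or 27 days, or vehicle. Tumor volume and body weight measured every 3 days; tumors excised and weighed at end. MCF-7 n=7, MDA-MB-231 n=6 per group.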

MCF7 [12] = test: Antitumor activity against human MCF7 cells xenografted in ig dosed nude BALB/c mouse assessed as tumor growth inhibition administered once a day for 24 days measured every 3 days relative to control; type: functional, organism-based; summary of the method: as §3
Mus musculus [13] = test: In vivo Antiproliferative activity in BALB/c mouse xenografted with human MCF7 cells assessed as increase in LC3 expression at 100 mg/kg, ig administered once a day for 24 days by hematoxylin-staining based immunohistochemistry analysis; type: functional, organism-based
Summary of the method: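 Xenograft tumors from vehicle and 100 mg/kg groups were formalin-fixed and sectioned. Antigen retrieval by microwaving in EDTA buffer (pH 8.0) or citrate buffer (pH 6.0). […] Percentage of positive staining quantified.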

Mus musculus [14] = test: Induction of LC3 accumulation in BALB/c mouse xenografted with human MCF7 cells at 100 mg/kg, ig administered once a day for 24 days by Western blot analysis; type: functional, organism-based
Summary of the method: (§4)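 Tumor tissues excised from MCF-7 or MDA-MB-231 xenograft mice were lysed and analysed by western blot for BRD4, c-Myc, LC3 and cleaved caspase-3.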

Mus musculus [15] = test: Induction of cleavage of caspase-3 in BALB/c mouse xenografted with human MDA-MB-231 cells at 100 mg/kg, ig administered once a day for 27 days by Western blot analysis; type: functional, organism-based
Summary of the method: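 Female BALB/c nude mice (6-8 weeks) given 5×10^6 MCF-7 or MDA-MB-231 cells subcutaneously. At 100 mm3 tumours, dosed intragastrically once daily (25, 50, 100 mg/kg, or vehicle) for 24 or 27 days. Excised tumours lysed and probed by western blot for caspase-3 cleavage.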

MCF7 [16] = test: Induction of autophagy in human MCF7 cells assessed as assessed as cytoplasmic vacuolization; type: functional, cell-based
[17] = biological target: T2, Bromodomain-containing protein 4; test: Inhibition of BRD4 in human MDA-MB-231 cells assessed as reduction in ULK1 protein expression at 3 uM up to 36 hrs by Western blot analysis; type: cell-based; summary of the method: as §1
MCF7 [18] = test: Antitumor activity against human MCF7 cells xenografted in nude BALB/c mouse assessed as reduction in tumor weight at 25 to 100 mg/kg, ig administered once a day for 24 days measured every 3 days relative to control; type: functional, organism-based; summary of the method: as §3
MDA-MB-231 [19] = test: Antitumor activity against human MDA-MB-231 cells xenografted in nude BALB/c mouse assessed as reduction in tumor weight at 25 to 100 mg/kg, ig administered once a day for […] measured every 3 days relative to control; type: functional, organism-based; summary of the method: as §3
Mus musculus [20] = test: Induction of LC3 accumulation in BALB/c mouse xenografted with human MDA-MB-231 cells at 100 mg/kg, ig administered once a day for 24 days by Western blot analysis; type: functional, organism-based; summary of the method: as §4

Activity [2]: inactive | inhibition [3]: inactive | inhibition [5]: Active | inhibition [9]: Active | inhibition [17]: Active
Compound: Cc1cc(-c2nc3sc4c(c3c(=O)[nH]2)CCN(C)C4)cc(C)c1O
Activity (MCF7 [1]): inactive | inhibition (MDA-MB-231 [4]): Active | Activity (MCF7 [6]): Active | Activity (MCF7 [7]): Active | Activity (MDA-MB-231 [8]): Active | Activity (MCF7 [10]): Non-Toxic | TGI (MCF7 [11]): 80% | TGI (MCF7 [12]): Dose-dependent effect | Activity (Mus musculus [13]): Active | Activity (Mus musculus [14]): Active | Activity (Mus musculus [15]): Active | Activity (MCF7 [16]): Active | Activity (MCF7 [18]): Active | Activity (MDA-MB-231 [19]): Active | Activity (Mus musculus [20]): Active

Source: ChEMBL document CHEMBL4028911, “Discovery of a Small-Molecule Bromodomain-Containing Protein 4 (BRD4) Inhibitor That Induces AMP-Activated Protein Kinase-Modulated Autophagy-Associated Cell Death in Breast Cancer” (J Med Chem, 2017)
